Data: ChEMBL document CHEMBL1127615, “5,7-Dimethoxy-3-(4-pyridinyl)quinoline is a potent and selective inhibitor of human vascular beta-type platelet-derived growth factor receptor tyrosine kinase” (J Med Chem, 1994)

Experiments:
[1] = Inhibition of vascular smooth muscle cell proliferation by [3H]thymidine incorporation; format: functional; conditions: Homo sapiens
Procedure, shortened: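 Primary human vascular smooth muscle cells, serum-starved 48 h, then inhibitor for 2 h, PDGF-BB (10 ng/mL) for 24 h, then [3H]thymidine (0.5 μCi/mL) for 24 h more. Cells were washed with ice-cold 5% TCA, extracted with 0.1 N NaOH (30 min, 25 °C), neutralized and counted. Inhibition is relative to vehicle (≤0.5% DMSO).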

[2] = target: Platelet-derived growth factor receptor (Homo sapiens, UniProt P09619+P16234); assay: Inhibition of Platelet-derived growth factor receptor tyrosine kinase; format: protein-complex assay
Protein kinase C (PKC) = assay: Inhibition of Serine/threonine protein kinases C; format: protein assay, Homo sapiens
[3] = target: Receptor tyrosine-protein kinase erbB-2 (Homo sapiens, UniProt P04626); assay: Inhibition of erbB2 receptor
[4] = target: Tyrosine-protein kinase Lck (Homo sapiens, UniProt P06239); assay: Inhibition of p56 lck kinase
Chain of Tyrosine-protein kinase Lck (P06239 whole entry): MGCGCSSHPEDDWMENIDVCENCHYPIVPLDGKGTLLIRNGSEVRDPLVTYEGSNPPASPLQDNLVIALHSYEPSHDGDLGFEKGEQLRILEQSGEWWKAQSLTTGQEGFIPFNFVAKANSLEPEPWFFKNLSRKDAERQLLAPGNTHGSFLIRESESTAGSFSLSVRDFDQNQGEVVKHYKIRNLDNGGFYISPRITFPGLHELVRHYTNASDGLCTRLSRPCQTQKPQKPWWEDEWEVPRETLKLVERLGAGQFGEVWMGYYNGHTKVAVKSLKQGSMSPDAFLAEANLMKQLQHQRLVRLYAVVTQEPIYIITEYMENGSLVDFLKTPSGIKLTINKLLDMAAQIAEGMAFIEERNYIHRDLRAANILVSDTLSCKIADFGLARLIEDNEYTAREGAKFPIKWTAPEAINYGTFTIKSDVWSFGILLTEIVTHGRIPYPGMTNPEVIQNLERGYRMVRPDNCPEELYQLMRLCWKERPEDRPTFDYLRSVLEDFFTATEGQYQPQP

Chain of Receptor tyrosine-protein kinase erbB-2 (P04626 whole entry): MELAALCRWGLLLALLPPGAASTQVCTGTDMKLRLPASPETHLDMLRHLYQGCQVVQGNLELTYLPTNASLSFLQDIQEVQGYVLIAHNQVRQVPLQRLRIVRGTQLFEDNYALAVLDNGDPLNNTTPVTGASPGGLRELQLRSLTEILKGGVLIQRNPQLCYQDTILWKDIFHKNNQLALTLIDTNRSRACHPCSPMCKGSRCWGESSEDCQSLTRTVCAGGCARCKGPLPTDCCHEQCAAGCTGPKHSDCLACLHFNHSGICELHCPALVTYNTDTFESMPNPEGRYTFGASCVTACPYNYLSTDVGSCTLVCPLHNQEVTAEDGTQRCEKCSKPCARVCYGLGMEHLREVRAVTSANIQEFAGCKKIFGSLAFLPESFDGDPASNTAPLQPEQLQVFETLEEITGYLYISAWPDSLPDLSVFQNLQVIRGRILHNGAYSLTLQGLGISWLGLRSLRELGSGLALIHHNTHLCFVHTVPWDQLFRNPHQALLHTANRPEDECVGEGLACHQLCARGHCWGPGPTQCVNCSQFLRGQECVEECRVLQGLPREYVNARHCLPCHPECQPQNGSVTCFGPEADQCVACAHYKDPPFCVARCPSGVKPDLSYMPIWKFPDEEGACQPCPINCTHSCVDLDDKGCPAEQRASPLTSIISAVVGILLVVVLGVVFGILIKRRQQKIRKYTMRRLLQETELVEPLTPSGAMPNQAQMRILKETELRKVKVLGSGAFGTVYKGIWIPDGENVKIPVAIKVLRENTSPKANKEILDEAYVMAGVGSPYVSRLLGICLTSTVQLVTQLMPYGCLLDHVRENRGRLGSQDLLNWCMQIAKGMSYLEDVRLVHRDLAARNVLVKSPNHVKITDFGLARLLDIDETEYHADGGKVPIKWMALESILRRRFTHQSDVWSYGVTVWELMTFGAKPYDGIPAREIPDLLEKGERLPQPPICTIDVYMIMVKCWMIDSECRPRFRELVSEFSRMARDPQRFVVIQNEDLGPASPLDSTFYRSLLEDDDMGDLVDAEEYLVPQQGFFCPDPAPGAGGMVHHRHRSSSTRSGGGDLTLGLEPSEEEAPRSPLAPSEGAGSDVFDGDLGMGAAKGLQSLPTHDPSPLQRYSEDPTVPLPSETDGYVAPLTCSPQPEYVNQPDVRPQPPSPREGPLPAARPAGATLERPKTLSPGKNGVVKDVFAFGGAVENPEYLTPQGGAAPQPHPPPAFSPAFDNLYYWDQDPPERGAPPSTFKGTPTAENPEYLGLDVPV

SMILES	IC50 [1] [µM]	IC50 [2] [µM]	IC50 (Protein kinase C (PKC)) [µM]	IC50 [3] [µM]	IC50 [4] [µM]
Oc1ccc2cc(-c3ccncc3)cnc2c1	> 10	9.2	–	–	–
COc1cc2ncc(-c3ccncc3)cc2c(OC)c1OC	3.5	0.4	–	–	–
COc1cc(OC)c2cc(-c3ccncc3)cnc2c1	0.9	–	> 10	> 10	–
COc1ccc2c(C)c(-c3ccncc3)cnc2c1	–	> 50	–	–	–
COc1cc2cc(-c3ccncc3)cnc2cc1OC	1.8	–	> 10	> 10	> 10
COc1ccc2ncc(-c3ccncc3)cc2c1	–	0.4	–	–	–
COc1ccc2cc(-c3ccncc3)cnc2c1	6.5	0.6	–	–	–
Oc1cc2cc(-c3ccncc3)cnc2cc1O	–	36	> 10	–	–
Oc1cc(O)c2cc(-c3ccncc3)cnc2c1	5.5	1.3	–	–	–
COc1ccc2ncc(-c3ccncc3)c(C)c2c1	–	> 50	–	–	–
c1ccc2ncc(-c3ccncc3)cc2c1	–	1.5	–	–	–
Clc1ccc2cc(-c3ccncc3)cnc2c1	–	0.3	> 10	–	–
